AI-2 QS mod: modulates the Vibrio harveyi AI-2 quorum sensing system; hit rate 0.4% among 300,000; activity change, % at 7.5 µM; AID 2094; Vibrio harveyi JMH597 AI-2 luminescence/OD600 ratio, 9 h; stronger effect = lower value; strain lacks LuxN and CqsS sensors; 0 = neutral-control median; in the data active = activity change below about -75%, passing the limit was not always enough; inconclusive = no clear call, values can overlap the other calls;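 note: luminescence divided by OD600 gain over 9 h not by final OD600 alone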
PolyA inhibitor: inhibitors of polyadenylation in S. cerevisiae; activity score, % at 12 µM; hit rate 0.02% among 300,000; S. cerevisiae SKY197-pL101 polyadenylation reporter, beta-gal luminescence; efflux-impaired pdr1/pdr3 knockout yeast; score 100 = 6 SD above DMSO;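 active = lowest replicate activity score at least 50, where 100 means six control SD above control mean; inconclusive = lowest score under 50 but half or more replicates reach 50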;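 note: yeast exposed to compound for 9 h at 30 °C; higher score means more reporter readthrough which indicates perturbed polyadenylation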
HDAC3 inh: human HDAC3 inhibition | hit rate 0.15% among 320,000 | AID 2718 | recombinant HDAC3, fluorogenic peptide/trypsin coupled, fluorescence | inhibition, % at 8.3 µM | O15379; in the data active = inhibition above about 26%, passing the limit was not always enough; inconclusive = no clear call, values can overlap the other calls
Target sequence (O15379 whole entry, looked up): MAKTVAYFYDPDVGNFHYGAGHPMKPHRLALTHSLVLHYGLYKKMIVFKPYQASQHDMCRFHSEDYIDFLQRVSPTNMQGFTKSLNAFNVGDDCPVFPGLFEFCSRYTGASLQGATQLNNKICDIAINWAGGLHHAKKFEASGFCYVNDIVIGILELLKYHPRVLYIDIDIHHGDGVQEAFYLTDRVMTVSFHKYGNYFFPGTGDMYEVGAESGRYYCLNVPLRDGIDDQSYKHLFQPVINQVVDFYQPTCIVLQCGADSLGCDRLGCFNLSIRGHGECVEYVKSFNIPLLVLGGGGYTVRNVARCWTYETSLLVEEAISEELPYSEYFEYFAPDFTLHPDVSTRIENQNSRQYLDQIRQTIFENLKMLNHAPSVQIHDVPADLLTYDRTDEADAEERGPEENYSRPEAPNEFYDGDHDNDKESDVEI
Efflux pump inh: antifungal efflux pump inhibition, Nile Red retention; S. cerevisiae Candida pump triplex; AID 485275; hit rate 0.44% among 330,000; inhibition, % at 10 µM;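 active = plate passing quality check with inhibition over a set limit, or well fluorescence over plate mean plus 4 SD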;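 note: Nile Red retained in pooled yeast measured as flow cytometry median fluorescence; 0% = buffer negative control and 100% = Enniatin B positive control; higher means more Nile Red kept so more efflux inhibition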
T cruzi inh: blocks replication of Trypanosoma cruzi; T. cruzi beta-gal in NIH3T3, luminescence, 90 h; inhibition, % (test concentration not listed); AID 1885; hit rate 1.4% among 300,000;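 active = mean inhibition across valid replicates above about 55%, limit read from the data; inconclusive = mean below that limit but half or more replicates reach it; inactive = mean below it, under half of replicates reach it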;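 note: signal also drops with host cell toxicity which is not excluded here; 0% = plate median of DMSO wells and 100% = zero luminescence signal; higher percent means less beta-gal luminescence so fewer parasites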
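System: mouse NIH/3T3 fibroblasts infected with β-gal-expressing T. cruzi Tulahuen C4 / Input: NIH/3T3 cells, 5,000 per well / Buffer or medium: Low-serum DMEM with 2% FBS / Probe or stimulus: 5000 reporter trypomastigotes per well / Schedule: ≥90 h infection period, 3 h prior cell attachment / Measured by: GalScreen luminescence, 60 min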
Numbers without * were called inactive; ? = inconclusive; nt = no result shown. An excerpt weighted towards active compounds, which were near 2.2% of everything screened.

SMILES	AI-2 QS mod	PolyA inhibitor	HDAC3 inh	Efflux pump inh	T cruzi inh
CC(CN1CCN(C)CC1)OC(=O)c1ccc(Cl)cc1 (stereo not drawn)	2	20	-8	0	59*
CCC1Oc2ccc(C)cc2N(CC(=O)N(Cc2cccnc2)Cc2cccc(F)c2)C1=O (stereo not drawn)	11	1	0	0	59*
O=C(CCl)N1N=C(c2cccs2)CC1c1ccco1 (stereo not drawn)	8	-22	-3	0	83*
COc1ccc2c(c1)[C@H]1[C@H](CO2)[C@H](c2ccccc2)[C@]2(C)C(=O)Nc3ccc(C)cc3C(=O)N12	nt	nt	6	0	nt
O=C(c1ccco1)N(CCCN1CCOCC1)c1nc(-c2ccc(F)cc2)cs1	33	-2	9	0	69*
Cc1cc(SCC(=O)NCC2CCCO2)nc2ccccc12 (stereo not drawn)	3	17	0	0	-7
CCOC(=O)c1c(NC(=O)CN2CCCCC2)sc(CN(C)C)c1-c1ccccc1	6	-7	0	0	68*
CN(CC(=O)Nc1ncn[nH]1)S(=O)(=O)c1cc(Cl)ccc1Cl	12	-8	1	0	-4
Cc1ccc(-c2csc3ncnc(SCC(=O)c4ccc5c(c4)OCCO5)c23)cc1	36	0	3	0	14
CCC(NC(=O)c1cc(COc2ccc(Cl)cc2OC)on1)c1ccncc1 (stereo not drawn)	12	3	-4	0	6
CC(=O)c1cccc(CN2CCCC(CCC(=O)NCc3ccccc3F)C2)c1 (stereo not drawn)	20	13	-4	0	61*
COc1ccccc1NS(=O)(=O)c1cccc(NC(=O)Nc2cccc(Cl)c2)c1	18	-2	10	0	62*
Cc1cc(Sc2nc(N)ncc2[N+](=O)[O-])ncn1	-22	0	-11	0	61*
COc1ccc(S(=O)(=O)N2CCSC2C)cc1C (stereo not drawn)	4	-8	0	0	12
CC(C)Oc1cccc(C(=O)C2CCCN(Cc3cnc(N4CCOCC4)s3)C2)c1 (stereo not drawn)	21	3	13	0	59*
O=C(OCC(=O)N1CCCCC1)c1cc(NS(=O)(=O)c2ccc(Cl)c([N+](=O)[O-])c2)ccc1O	11	-5	3	0	-17
Cc1ccc2nc(/C(C#N)=C/c3ccccc3C(=O)O)[nH]c2c1	23	-10	0	0	12
Cc1ncc(CN2CCN(C(C)C)C(CCO)C2)s1 (stereo not drawn)	4	24	7	0	5
CCOC(=O)N1CCN(S(=O)(=O)c2ccc(C(=O)N(CCCN(C)C)c3nc4c(C)c(C)ccc4s3)cc2)CC1	29	-2	0	0	49
S=c1[nH]nc(CSCCOc2ccc(Cl)cc2Cl)o1	17	24	2	0	-7
CC(C)CN(C(=O)COC(=O)c1ccc([N+](=O)[O-])s1)c1c(N)n(Cc2ccccc2)c(=O)[nH]c1=O	57	-12	4	0	63*
Cc1cccc(N2CCN(S(=O)(=O)c3cccc4nonc34)CC2)c1C	29	21	4	0	10
Cc1cccc(C)c1N/C=C/c1onc(C)c1[N+](=O)[O-]	11	18	-11	0	-23
CN1CCN(c2ccc(S(=O)(=O)N3CCOCC3)cc2NC(=O)CSCc2ccccc2)CC1	nt	nt	2	0	nt
COc1ccc(C(O)(CCN2CCOCC2)c2ccccc2)cc1 (stereo not drawn)	4	-10	-2	0	-10
SMILES	AI-2 QS mod	PolyA inhibitor	HDAC3 inh	Efflux pump inh	T cruzi inh
COc1ccc(S(=O)(=O)N2CCCC2CNC(=O)C(=O)NCc2ccccn2)cc1 (stereo not drawn)	69	-1	-4	0	-2
O=C(CNc1cccc([N+](=O)[O-])c1)N/N=C/c1ccc([N+](=O)[O-])o1	28	-3	2	0	68*
O=C(N/N=C\c1cccc(Cl)c1)c1ccc(Cn2cc(Br)c([N+](=O)[O-])n2)o1	27	0	-4	0	54
O=C(N/N=C/c1ccc([N+](=O)[O-])o1)c1ccc2c(c1)OCO2	-101*	11	7	0	69*
Cc1ccc(C23CC4CC(CC(NC(=O)NCCN(C)C)(C4)C2)C3)cc1	8	-1	5	0	59*
COc1ccc(OCC(O)CNS(=O)(=O)c2cccc(Cl)c2)cc1 (stereo not drawn)	11	18	5	0	4
CCc1sc(C(=O)Nc2ccc3c(c2)OCO3)cc1C	nt	nt	-4	0	nt
Clc1ccc(N=c2ssnc2Cl)cc1	28	-12	14	0	-10
COc1cccc(/C(O)=C2/C(=O)C(=O)N(CCCN3CCOCC3)C2c2ccncc2)c1 (stereo not drawn)	7	13	-1	0	-16
O=C(COc1ccc(/C=N/NC(=O)c2cc3ccccc3o2)cc1Cl)Nc1ccccc1	23	12	-2	0	73*
Fc1ccc(-[n+]2nc(Nc3ccccc3)sc2-c2c(Cl)cccc2Cl)cc1	63	7	7	0	42
CC(CCc1ccccc1)N1CCN(Cc2ccccc2)CC1 (stereo not drawn)	23	-14	3	0	58*
COCCNC(=S)N1CCc2cc(OC)c(OC)cc2C1COc1ccc(F)cc1 (stereo not drawn)	7	5	-2	0	6
COc1cc(/C=N/NC(=O)c2ccccc2O)ccc1OCC(=O)Nc1ccccc1	16	18	-30	0	-5
O=C(COC(=O)c1ccncc1)Nc1cc(Cl)c(Cl)cc1Cl	nt	nt	-3	0.8*	nt
CCOc1ccc(S(=O)(=O)N2CCC(C(=O)NC3CC3)CC2)cc1Cl	39	-4	-6	0	2
CC(C)[C@H](NC(=O)[C@H](CCCN=C(N)N)NC(=O)NC(Cc1ccccc1)C(=O)O)C(=O)NC(C=O)CCCN=C(N)N (stereo partly drawn)	18	-14	84*	0	-3
CO[C@H]1C=CO[C@@]2(C)Oc3c(C)c(O)c4c(O)c(c(C=NN5CCN(C6CCCC6)CC5)c(O)c4c3C2=O)NC(=O)C(C)=CC=C[C@H](C)[C@H](O)[C@@H](C)[C@@H](O)[C@@H](C)[C@H](OC(C)=O)[C@@H]1C	-185*	-5	nt	nt	5
Cc1cc2nc3n(c2cc1C)CCCN3	13	-15	-7	0	67*
COc1cc2sc(-c3ccccc3OC)c(-c3ccc(OCCN4CCCCC4)cc3)c2cc1OC	nt	nt	12	0	nt
COc1cc(NC(=O)c2ccc(Cl)cc2Cl)ccc1NC(=O)c1cccs1	11	4	-5	0	2
CN1CCN(/N=C/c2ccc(-c3ccc([N+](=O)[O-])cc3Cl)o2)CC1	35	-9	10	0	59*
O=C(CNC(=O)c1cccc(F)c1)N/N=C/c1ccc([N+](=O)[O-])s1	-148*	7	10	0	51
Nc1ccc(-c2nc3ccc(N)cc3[nH]2)cc1	6	7	-245	0	-12
Cn1c(/C=C/c2ccc([N+](=O)[O-])o2)nc2ccccc2c1=O	-229*	-97	7	0	67*
CCOC(=O)Cc1nnc(NC(=O)CSc2nnc3c(n2)[nH]c2ccccc23)s1	4	2	65*	0	-11
Cc1c2c(nc3ccccc13)CCC(C(C)(C)C)C2 (stereo not drawn)	27	3	4	0	57*

Source: PubChem BioAssay (several laboratories)
